# Screening data from PubChem.
# PglD inh = blocks C. jejuni PglD acetyltransferase activity; purified PglD enzyme, DTNB colorimetric CoA detection; inhibition, % at 12.5 µM; 360,000 compounds, 0.098% hits; AID 602405; in the data active means inhibition above about 16%, passing the limit was not always enough
# FGF22 binding = FGF22 (human) thermal shift binding; Q9HCT0; recombinant FGF22 thermal shift, SYPRO orange fluorescence; percent of sucrose octasulfate shift, DMSO zero; activity (Tm shift, normalised), % at 9.99 µM; 340,000 compounds, 1.5% hits; AID 651658;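 active means mean Tm shift, scaled 0 neutral to 100 positive control, at about 1.3% or above, every replicate too, limit read from the data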
# Target sequence (Q9HCT0 whole entry, looked up): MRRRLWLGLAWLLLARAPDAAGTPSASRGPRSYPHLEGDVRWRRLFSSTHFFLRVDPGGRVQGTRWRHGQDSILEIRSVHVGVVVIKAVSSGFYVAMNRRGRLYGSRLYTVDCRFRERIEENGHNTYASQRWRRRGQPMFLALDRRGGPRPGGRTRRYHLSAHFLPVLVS
# Cneo AK release = causes C. neoformans cell lysis; adenylate kinase release luminescence, 4 h; normalised: neutral wells 0, clomiphene wells 100; lysis activity, % at 15 µM; 360,000 compounds, 0.2% hits;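 active means mean lysis activity across replicates of at least 80%, whatever share of replicates individually reach that level; inactive means mean lysis activity below 80%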
#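 Material: C. neoformans cells | Amount: Yeast cell density of 5 × 10^6 cells/mL | Medium: Fresh YPD growth medium | Dosing: Single dose | Times: Static 4 h at 37 °C with compound, 1 h detection | Detection: AK luminescence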
# PGC1a acetyl inh = lowers PGC1a acetylation signal in U2OS cells; AlphaScreen anti-acetyl-lysine; with virally co-expressed GCN5 acetyltransferase; inhibition, % at 15.6 µM; 350,000 compounds, 0.17% hits; AID 651687;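 active means every replicate shows inhibition of at least 40%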;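 further: 0% = neutral control wells and 100% = positive control wells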
# Ecoli rRNA inh = selective bacterial rRNA inhibition in E. coli. E. coli WT GFP vs humanized-ribosome RFP mutants, fluorescence, 24 h; active compounds read low; DMSO median 0, no signal -100. GFP signal change (wild-type ribosome), % (concentration not given with the values). 350,000 compounds, 1.6% hits;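 active means significant combined selectivity score with lowered wild-type GFP, culture density cut under 30%, mutant RFP and density less affected; inactive means any of these conditions unmet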
# Vif imaging = inhibitors of HIV Vif | HEK293T cells, Vif self-association by quenched fluorescence, imaging, 24 h | inhibition, % at 7.49 µM | 340,000 compounds, 0.35% hits | AID 602346; in the data active means inhibition above about 50%, passing the limit was not always enough
# Active calls of the source: *; x = no result given. Shown are actives, neighbours in structure and some others; about 2.9% of the full set was active somewhere.
SMILES,PglD inh,FGF22 binding,Cneo AK release,PGC1a acetyl inh,Ecoli rRNA inh,Vif imaging
CCOC(=O)CNC(=O)OC1CCN2Cc3ccccc3N=C12 (configuration not stated),1.3,0.0,1.0,77.5*,9.6,x
Oc1ccc(/C=N/Nc2ccnc3cc(Cl)ccc23)c(O)c1,3.4,0.3,-5.4,-34.3,-32.7*,0.1
Cc1ccc(S(=O)(=O)Nc2ccc3c(c2)CC(=O)N([C@@H](C)CO)C[C@H](C)[C@@H](CN(C)Cc2ccc(Cl)c(Cl)c2)O3)cc1,1.3,0.4,0.3,2.0,1.7,x
Cc1cc(C=O)c(C)n1-c1sc2c(c1C(=O)O)CCCC2,x,x,x,x,x,28.5
CCCC#Cc1ccc([C@@H]2[C@H]3CN(C(=O)Cc4cccnc4)CC(=O)N3[C@H]2CO)cc1,x,x,x,10.1,-0.8,x
COc1cccc(-c2ccc3c(c2)O[C@@H](CN(C)C)[C@@H](C)CN([C@H](C)CO)S3(=O)=O)c1,1.0,-0.9,42.0,-7.1,2.4,x
O=C(N/N=C/c1cc(Br)c(O)c(Br)c1O)c1cccnc1,-0.1,-0.4,-0.1,4.4,-19.9*,-8.0
O=C(COc1nncc2ccccc12)Nc1ccc(F)c(F)c1,x,43.3*,x,-9.6,16.2,21.1
Cc1ccccc1N(CC(=O)NCCSc1ccccn1)S(=O)(=O)c1ccccc1,x,0.1,x,-22.7,-18.8,0.0
Cc1ccc(OCCCC(=O)Nc2ccc(S(N)(=O)=O)cc2)cc1,0.6,43.4*,-5.5,5.5,-16.6,10.6
CCc1ccc(S(=O)(=O)Nc2ccc(-c3ccc4nnc(C)n4n3)cc2)s1,1.9,0.3,-0.6,1.4,5.7,69.6*
Cc1ccc(C)c(NC(=S)NCCc2c[nH]c3ccccc23)c1,10.9,0.3,2.9,-5.6,-16.9,0.4
O=C(c1ccc(Cl)c(Cl)c1)N(Cc1ccco1)c1ccc(O)cc1,3.9,x,7.9,x,x,54.3*
Nc1nc(-c2ccc(Cl)cc2)nnc1-c1ccc(Br)cc1,4.4,43.5*,2.6,-16.0,7.9,-1.6
Cc1ccccc1NC(=O)COC(=O)CCc1c[nH]c2ccccc12,x,0.0,x,-6.9,5.9,-1.2
COc1ccc(C)cc1NC(=O)CSCc1ccccc1C,-1.8,-0.1,1.6,-6.4,-22.5,-0.1
Cc1cc(C(=O)OCC(=O)NCCc2ccc(S(N)(=O)=O)cc2)c2ccccc2n1,1.0,-0.2,3.0,-2.7,3.5,-4.2
Cc1ccc(-c2nnc(Nc3ccc(OCC(N)=O)cc3)c3ccccc23)cc1S(N)(=O)=O,-2.3,0.0,-0.1,-10.2,-13.3,-5.0
CCCCn1nc2cc(C(=O)NCCc3ccc(C)cc3)ccc2c1OCC,-1.7,-0.3,0.4,-11.3,-38.4*,-0.8
CCn1c(C)csc1=NC(=O)c1ccccc1O,-0.3,0.0,1.0,5.8,-23.1*,0.1
COC(=O)C1=C(C)N(Cc2ccc(F)cc2)C(=S)NC1c1cccc(F)c1 (configuration not stated),x,-0.1,x,x,-22.7,x
COCC(=O)N1CCCCN2[C@H](CO)[C@H](c3ccc(-c4ccc(F)cc4)cc3)[C@@H]2C1,-6.2,0.2,-0.8,3.4,-0.5,x
COc1ccc(-c2ccc(NC(=O)c3ccco3)cc2)nn1,2.1,1.8*,-6.2,x,-7.4,1.6
N#CCC(=O)Nc1ccc(C(=O)OCC(=O)c2c[nH]c3ccccc23)cc1,2.6,-0.1,-1.7,-3.9,2.9,-2.7
CC(C)(C)c1ccc(C(=O)N/C(=C\c2cccc([N+](=O)[O-])c2)C(=O)Nc2cccc(C(=O)O)c2)cc1,36.4*,0.0,-3.0,9.2,-2.6,-0.9
SMILES,PglD inh,FGF22 binding,Cneo AK release,PGC1a acetyl inh,Ecoli rRNA inh,Vif imaging
C[C@H](CO)N1C[C@H](C)[C@@H](CN(C)S(=O)(=O)c2cn(C)cn2)Oc2c(NC(=O)Nc3ccccc3)cccc2C1=O,-2.4,0.0,96.7*,2.8,-1.2,x
CNC[C@H]1OCCCC[C@@H](C)Oc2ccc(NS(=O)(=O)c3ccc(Cl)cc3)cc2C(=O)N([C@H](C)CO)C[C@H]1C,1.3,0.5,-3.4,-10.1,2.4,x
Cc1ccc(S(=O)(=O)Nc2ccc3c(c2)C(=O)N([C@H](C)CO)C[C@@H](C)[C@@H](CN(C)S(=O)(=O)c2ccc(Cl)cc2)OCCCC[C@@H](C)O3)cc1,2.6,25.0*,0.8,-17.9,1.5,x
Cc1cc(C)n(-c2ccc(C(=O)NCCCN3CCOCC3)cc2)n1,-0.8,43.8*,-4.6,5.7,11.5,0.1
COc1ccc(C(=O)Nc2cc(C)on2)cc1[N+](=O)[O-],x,43.0*,x,x,16.9,-0.6
CCn1c2ccccc2c2cc(NC(=O)c3ccco3)ccc21,1.9,0.2,0.6,-4.7,-34.5*,-0.5
Cc1cc2c(c(=O)o1)C(CCC1CCCCC1)C(C#N)=C(N)O2 (configuration not stated),-1.7,0.1,-0.1,-4.8,-20.8*,10.4
CCCC(=O)C1=C(O)C(C(=O)OC)C(C)(C)CC1=Nc1ccc(C)cc1 (configuration not stated),x,0.0,x,x,-3.7,0.8
C[C@H](O)C#Cc1cnc2c(c1)C(=O)N([C@H](C)CO)C[C@H](C)[C@@H](CN(C)CC1CCCCC1)O2,2.8,0.0,0.7,6.6,-0.8,x
Cc1noc(C)c1S(=O)(=O)Nc1ccc2c(c1)C(=O)N([C@H](C)CO)C[C@@H](C)[C@H](CN(C)C(=O)Nc1cccc3ccccc13)O2,0.7,-0.5,2.5,2.1,3.1,x
CC(=O)N(C)C[C@@H]1Oc2cc(C3=CCCCC3)ccc2S(=O)(=O)N([C@@H](C)CO)C[C@H]1C,x,x,x,-6.8,0.2,x
O=C(Cn1nc(C(F)F)cc1C(F)F)NNC(=S)Nc1ccc([N+](=O)[O-])cc1,x,42.9,x,5.8,-17.6*,-11.2
CCOC(=O)c1sc2nc(C)nc(N3CCCCC3C)c2c1C (configuration not stated),x,0.0,x,-5.6,-26.5*,5.9
C[C@@H]1CN([C@H](C)CO)C(=O)c2cccc(NS(C)(=O)=O)c2O[C@@H]1CN(C)Cc1ccccc1,1.6,0.3,-6.1,1.1,3.9,x
CC(=O)Nc1ccc(Nc2cc(N3CCOCC3)c3nonc3c2[N+](=O)[O-])cc1,x,x,x,1.9,13.5,2.4
Cc1ccc(CNCCCSc2ncccn2)cc1,-7.0,0.1,0.9,x,14.1,60.0*
c1ccc2c(c1)CCN(C1=Nc3cccc4cccc1c34)C2,x,43.0*,x,-11.6,-19.1,-0.9
C[C@@H]1CN([C@H](C)CO)C(=O)c2cc(C#CC3CCCC3)cnc2O[C@@H]1CN(C)C(=O)Nc1ccccc1,-1.6,-0.1,3.4,-3.6,1.5,x
CCOC(=O)C1=C(O)/C(=C/c2ccc(OCC(=O)O)c(OCC)c2)SC1=Nc1ccccc1,x,43.0*,x,x,-13.2,-3.8
O=C1C2C3C=CC(C4CC34)C2C(=O)N1/N=C/c1c[nH]c2ccccc12 (configuration not stated),x,0.4,x,106.0*,-1.6,90.5*
NC(=O)c1nn(-c2ccc(Cl)cc2Cl)c(=O)cc1O,x,44.0*,x,x,-0.2,3.4
COc1ccc(-n2nc(C(N)=O)c(O)cc2=O)cc1,x,0.1,x,3.2,13.8,-3.3
COc1ccc2c(c1)C(c1ccc(N3CCOCC3)cc1)=NNC(c1cccnc1)=N2,x,-0.2,x,x,-17.1*,1.4
